Bioassay records from PubChem BioAssay.
TRPC6 inhibitor = blocks the mouse TRPC6 cation channel; Q61143; HEK293-TRPC6, membrane potential dye, ACh-evoked depolarization; active compounds read low; B-score at 10 µM; actives 1.1% (n = 310,000);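 active = B-score under library mean minus 3 SD, initial fluorescence not abnormally high, positive integrated signal ratio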;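 note: B-score derived from integrated fluorescence ratio over the kinetic read; more negative B-score means stronger inhibition of depolarization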
TRPC4 PAM = allosteric potentiators of mouse TRPC4 channel | B-score at 10 µM | HEK293 TRPC4beta/mu-opioid, DAMGO EC20, Fluo-4 Ca2+ flux; active compounds read high | actives 0.42% (n = 310,000) | Q9QUQ5 | AID 2227;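 active = B-score of calcium response area above 5 SD of library B-scores, with initial fluorescence ratio within 5 SD of library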
Target sequence (Q9QUQ5 whole entry, looked up): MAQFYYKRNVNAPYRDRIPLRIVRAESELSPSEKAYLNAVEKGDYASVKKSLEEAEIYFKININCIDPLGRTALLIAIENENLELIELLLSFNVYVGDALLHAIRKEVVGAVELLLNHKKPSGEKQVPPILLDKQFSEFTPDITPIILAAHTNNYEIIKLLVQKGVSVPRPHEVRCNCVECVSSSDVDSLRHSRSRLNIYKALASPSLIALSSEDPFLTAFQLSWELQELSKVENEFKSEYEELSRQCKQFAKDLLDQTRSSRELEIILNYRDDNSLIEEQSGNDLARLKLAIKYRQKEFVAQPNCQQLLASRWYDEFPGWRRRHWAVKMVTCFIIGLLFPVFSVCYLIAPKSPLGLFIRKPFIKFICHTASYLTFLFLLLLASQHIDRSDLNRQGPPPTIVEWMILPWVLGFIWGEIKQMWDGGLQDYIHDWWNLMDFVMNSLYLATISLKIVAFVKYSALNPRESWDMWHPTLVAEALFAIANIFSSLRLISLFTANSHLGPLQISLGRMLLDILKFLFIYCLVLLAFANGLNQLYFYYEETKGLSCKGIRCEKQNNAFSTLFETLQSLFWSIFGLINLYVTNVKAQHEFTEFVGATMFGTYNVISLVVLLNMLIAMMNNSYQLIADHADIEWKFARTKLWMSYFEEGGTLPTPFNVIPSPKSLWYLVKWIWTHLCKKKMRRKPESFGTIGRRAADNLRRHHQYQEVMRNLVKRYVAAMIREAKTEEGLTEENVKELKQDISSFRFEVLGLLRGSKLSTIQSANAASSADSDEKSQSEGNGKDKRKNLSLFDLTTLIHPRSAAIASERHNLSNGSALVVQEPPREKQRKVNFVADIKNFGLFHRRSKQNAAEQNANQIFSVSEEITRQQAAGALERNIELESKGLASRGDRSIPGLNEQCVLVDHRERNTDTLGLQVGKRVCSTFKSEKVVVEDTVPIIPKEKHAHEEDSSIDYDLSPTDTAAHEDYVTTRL
TRPC4 agonist = activators of mouse TRPC4 channel; HEK293 TRPC4beta/mu-opioid, Fluo4 calcium fluorescence; active compounds read high; B-score at 10 µM; actives 0.49% (n = 310,000); AID 2237;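 active = B-score above 5 SD of library B-scores, and initial fluorescence ratio not above library mean plus 5 SD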;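 note: positive B-score marks a calcium rise read as TRPC4 activation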
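Test system: HEK293 cells stably co-expressing mouse TRPC4beta and mu-opioid receptor | Schedule: Fluo4 dye loading 45 min at room temperature, 110 s recording | Measured by: Kinetic Fluo4 calcium fluorescence, 5 s baseline at 1 Hz | Evaluation: B score of integrated ratio | Controls: Buffer (low) and maximal DAMGO (high)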
TRPC6 act = mouse TRPC6 channel activation | Q61143 | HEK293-TRPC6 membrane potential dye fluorescence; active compounds read high | B-score at 10 µM | actives 0.13% (n = 310,000) | AID 2550;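 active = B-score of the integrated fluorescence ratio above library mean plus 3 SD, and starting fluorescence ratio within library mean plus 5 SD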;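 note: higher score means more depolarization so channel activation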
Platelet DG rel = platelet dense granule release activity; human platelet-rich plasma, SFLLRN dense granule ATP release, luminescence; AID 1663; inhibition, %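 (compounds screened at 7.5 µM in platelet-rich plasma)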; actives 0.22% (n = 300,000);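 active = mean replicate score, as percent of positive control, at or above 50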
TRPC4 inh = blocks the mouse TRPC4 cation channel | Q9QUQ5 | HEK293 TRPC4beta/mu-opioid, DAMGO-evoked Fluo4 calcium flux; active compounds read low | B-score at 10 µM | actives 0.39% (n = 300,000);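 active = B-score over 3 SD under the library average, no early fluorescence shift, positive overall ratio signal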
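Signal: kinetic Fluo4 fluorescence imaging of calcium influx. Material: stable TRPC4beta/mu-opioid receptor HEK293 cells. Probe or stimulus: DAMGO in two steps, submaximal then maximal.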
TRPC4 spec 2 = second selectivity test of TRPC6 inhibitors: effect on mouse TRPC4 | shares compounds with TRPC6 inhibitor | HEK293 TRPC4/MOR, membrane potential dye fluorescence; channel activated by saturating DAMGO dose | inhibition, % at 10 µM | actives 42% (n = 920) | AID 2776;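 active = compounds whose fluorescence signal differed from control wells by over 3 SD, either direction, in both duplicate plates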
TRPC4 spec = mouse TRPC4 off-target activity of TRPC6 inhibitors; shares compounds with TRPC6 inhibitor; HEK293 TRPC4/mu-opioid, membrane potential fluorescence; activity change, negative = inhibition, % at 10 µM; actives 61% (n = 920); AID 2777;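 active = rise or fall in signal beyond 3 SD of buffer-only wells in both replicate plates, either sign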;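 note: integrated kinetic ratio of fluorescence range over baseline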
HEK293 MPD ctr 2-1 = second counter-screen for TRPC6 inhibitors: parental HEK293 cells; shares compounds with TRPC6 inhibitor; parental HEK293 membrane potential dye fluorescence; maximal acetylcholine challenge after compound addition; signal change vs control, % at 10 µM; actives 31% (n = 920); AID 2779;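 active = membrane potential signal moving either way by over 3 SD of the maximum-effect control, in both duplicate plates, meaning non-specific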
HEK293 MPD ctr-1 = parental HEK293 nonspecific activity of TRPC6 inhibitors | shares compounds with TRPC6 inhibitor | parental HEK293 membrane potential dye fluorescence | membrane potential signal change, % at 10 µM | actives 60% (n = 920);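 active = membrane potential signal shifting up or down by more than 3 SD of buffer-only wells, on both duplicate plates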
HEK293 MPD ctr-2 = checks TRPC6 modulator effects in parental HEK293 cells; membrane potential dye fluorescence; AID 488924; actives 51% (n = 2,400); membrane potential signal change, % at 10 µM; shares compounds with TRPC6 inhibitor;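 active = membrane potential signal moves up or down beyond 5 SD from buffer-only wells, on both duplicate plates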
HEK293 MPD ctr 2-2 = second counter-screen for TRPC6 modulators: effect in parental HEK293 cells; actives 14% (n = 2,400); membrane potential dye fluorescence; after compound, maximal acetylcholine stimulation; AID 488926; shares compounds with TRPC6 inhibitor; inhibition, % at 10 µM;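 active = membrane potential signal drops by more than 5 SD from the mean control signal, in both duplicate plates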
TRPC4 ctr mod = selectivity of TRPC6 modulators against mouse TRPC4 | shares compounds with TRPC6 inhibitor | percent change from control (negative = decrease, positive = increase), % at 10 µM | HEK293 TRPC4/mu-opioid, membrane potential fluorescence | actives 69% (n = 2,400);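 active = membrane potential signal moved up or down beyond 5 SD of buffer control wells, in both duplicate plates, actives on both sides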
TRPC4 ctr inh 2 = mouse TRPC4 off-target activity of TRPC6 modulators, second screen; HEK293 TRPC4/mu-opioid, membrane potential dye fluorescence; stimulated with maximal-effect DAMGO; inhibition, % at 10 µM; shares compounds with TRPC6 inhibitor; actives 55% (n = 2,400);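 active = drop in membrane potential signal beyond 5 SD of the control wells in both duplicate plates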;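 note: TRPC4 counter screen for TRPC6 hits run under conditions tuned for TRPC6 not TRPC4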
TRPC6 inh conf = confirmation of mouse TRPC6 inhibitors | shares compounds with TRPC6 inhibitor | actives 43% (n = 3,300) | AID 488960 | inhibition, % at 10 µM | HEK293-TRPC6, membrane potential dye, ACh-evoked depolarization;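 active = fluorescence ratio falls more than 5 SD below the full-stimulation control mean, in both duplicate runs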;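 note: integrated fluorescence ratio of peak minus minimum over baseline after agonist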
TRPC6 act confirm = mouse TRPC6 activator confirmation; shares compounds with TRPC6 inhibitor; HEK293-TRPC6 membrane potential dye fluorescence, FDSS; activation, % at 10 µM; actives 11% (n = 2,800); AID 488961;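 active = ratio signal rise beyond 5 SD above unstimulated control wells' mean, seen in both duplicate runs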
Each line names hits and unclear results; the compound was inactive in the other large screens (follow-up assays come after a bar, where shown). Sampled rows, rich in hits. Any-hit rate of the full collection: about 2.5%.

O=C(CN1CCN(Cc2ccccc2)CC1)Nc1ccc([N+](=O)[O-])cc1C(=O)Nc1ccccc1F	TRPC6 inhibitor -5.1 | HEK293 MPD ctr-2 inactive | HEK293 MPD ctr 2-2 inactive | TRPC4 ctr mod inactive | TRPC4 ctr inh 2 70% | TRPC6 inh conf 38% | TRPC6 act confirm inactive
Cc1ccc(Cl)cc1N1CCN(C(=O)c2ccc(NS(=O)(=O)c3c(C)noc3C)cc2)CC1	TRPC6 inhibitor -6.2 | HEK293 MPD ctr-2 inactive | HEK293 MPD ctr 2-2 inactive | TRPC4 ctr mod inactive | TRPC4 ctr inh 2 inactive | TRPC6 inh conf 70%
c1ccc(-c2ccccn2)nc1	none
CCn1c(SCC(=O)Nc2ccc3c(c2)n(C)c(=O)n3C)nnc1-c1ccncc1	TRPC6 act 12 | HEK293 MPD ctr-2 246% | HEK293 MPD ctr 2-2 inactive | TRPC4 ctr mod 36% | TRPC4 ctr inh 2 inactive | TRPC6 inh conf inactive | TRPC6 act confirm 118%
COc1ccccc1C(=O)NC(=O)COC(=O)C1CC1C (stereo unspecified)	none
CCCC(C)C(=O)Nc1nc(C)c(-c2csc(Nc3ccc(Cl)cc3)n2)s1 (stereo unspecified)	TRPC6 inhibitor -6.01 | HEK293 MPD ctr-2 inactive | HEK293 MPD ctr 2-2 inactive | TRPC4 ctr mod inactive | TRPC4 ctr inh 2 inactive | TRPC6 inh conf inactive | TRPC6 act confirm inactive
O=C(CC1Nc2cccc3cccc(c23)NC1=O)Nc1ccc(F)cc1 (stereo unspecified)	TRPC6 inhibitor -5 | HEK293 MPD ctr-2 inactive | HEK293 MPD ctr 2-2 inactive | TRPC4 ctr mod -11% | TRPC4 ctr inh 2 40% | TRPC6 inh conf inactive | TRPC6 act confirm inactive
OC(CCN1CCCC1)(c1ccccc1)C1CCCCC1 (stereo unspecified)	TRPC6 inhibitor -8.2 | TRPC4 spec 2 inactive | TRPC4 spec 24% | HEK293 MPD ctr 2-1 -14% | HEK293 MPD ctr-1 15% | TRPC6 inh conf 79%
CN(C)CCCN1c2ccc([N+](=O)[O-])cc2CCc2cc([N+](=O)[O-])ccc21	TRPC6 inhibitor -11.9 | HEK293 MPD ctr-2 -358.5% | HEK293 MPD ctr 2-2 86.0% | TRPC4 ctr mod -60.5% | TRPC4 ctr inh 2 84.5% | TRPC6 inh conf 83.0% | TRPC6 act confirm inactive
O=C(NNC1=C(C(=O)C(F)(F)F)CCC1)c1ccccc1Cl	none
Cc1ccc(N2CCOCC2)c2c1C(=O)c1ccccc1C2=O	TRPC6 inhibitor -5.1 | HEK293 MPD ctr-2 -195.0% | HEK293 MPD ctr 2-2 inactive | TRPC4 ctr mod -33.5% | TRPC4 ctr inh 2 71.0% | TRPC6 inh conf 43.0% | TRPC6 act confirm inactive
C[C@@]12CCC=C[C@H]1[C@H](c1ccc(C(F)(F)F)cc1)N(Cc1ccccc1)C2=O	none
CN(C)CCCN(C(=O)c1cccs1)c1nc2cc3c(cc2s1)OCO3	TRPC6 inhibitor -9.7, TRPC4 inh -8 | HEK293 MPD ctr-2 inactive | HEK293 MPD ctr 2-2 inactive | TRPC4 ctr mod -19% | TRPC4 ctr inh 2 64% | TRPC6 inh conf 42% | TRPC6 act confirm inactive
COc1ccc(NC(=O)COc2ccccc2C(=O)NCC(c2ccccc2)N(C)C)cc1Cl (stereo unspecified)	TRPC6 inhibitor -5.3, TRPC4 agonist 45 | HEK293 MPD ctr-2 inactive | HEK293 MPD ctr 2-2 inactive | TRPC4 ctr mod inactive | TRPC4 ctr inh 2 86% | TRPC6 inh conf 48% | TRPC6 act confirm inactive
COC(=O)c1ccc(CN2CCC(Oc3cccc(C(=O)N4CCCC4)c3)CC2)cc1	none
CCOC(=O)c1[nH]ncc1CN1CCN(Cc2ccc(C)cc2)C(CCO)C1 (stereo unspecified)	none
COc1ccc(C(CNC(=O)c2ccc(Cl)c(NC(=O)c3cccs3)c2)N2CCCC2)cc1 (stereo unspecified)	TRPC6 inhibitor -6 | HEK293 MPD ctr-2 106% | HEK293 MPD ctr 2-2 inactive | TRPC4 ctr mod inactive | TRPC4 ctr inh 2 64% | TRPC6 inh conf 42%
NNC(=O)CN1CCN(c2ncc(C(F)(F)F)cc2Cl)CC1	none
CN(C)CCCN1C(=O)c2cccc3c(Br)ccc(c23)C1=O	TRPC6 inhibitor -9.6 | HEK293 MPD ctr-2 inactive | HEK293 MPD ctr 2-2 87% | TRPC4 ctr mod -32% | TRPC4 ctr inh 2 80% | TRPC6 inh conf 80% | TRPC6 act confirm inactive
Nc1cc(=O)[nH]c(=O)n1Cc1ccco1	TRPC6 inhibitor -5.35 | HEK293 MPD ctr-2 inactive | HEK293 MPD ctr 2-2 inactive | TRPC4 ctr mod inactive | TRPC4 ctr inh 2 inactive | TRPC6 inh conf inactive | TRPC6 act confirm inactive
CCOC(=O)c1cnc2ccc(C)cc2c1NCCO	TRPC6 inhibitor -8.2 | TRPC4 spec 2 inactive | TRPC4 spec -12% | HEK293 MPD ctr 2-1 6.5% | HEK293 MPD ctr-1 -279% | TRPC6 inh conf inactive | TRPC6 act confirm inactive
COc1ccc(N2CCN(C(=O)CN(Cc3ccc(Cl)cc3)S(C)(=O)=O)CC2)cc1	none
COc1ccc(-c2cn(-c3ccc(Br)cc3)c3[n+]2CCS3)cc1	TRPC6 inhibitor -5.9 | HEK293 MPD ctr-2 inactive | HEK293 MPD ctr 2-2 inactive | TRPC4 ctr mod inactive | TRPC4 ctr inh 2 inactive | TRPC6 inh conf inactive | TRPC6 act confirm inactive
CCOc1ccc(C(C(=O)NCC2CCCO2)N(Cc2cccc(OC)c2)C(=O)c2snc(C(N)=O)c2N)cc1 (stereo unspecified)	none
CCC(C)(C)n1nnnc1C(c1ccc(C)cc1)N1CCN(C(=O)c2ccco2)CC1 (stereo unspecified)	none
